pCIP destab: lowers stability of the mouse p/CIP coactivator protein. decrease of EGFP signal, % at 10 µM. Q05BA5. F442A p/CIP-EGFP cells, EGFP fluorescence, 16 h. AID 1984. hit rate 0.01% among 290,000;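 active means EGFP signal decrease of at least 30% at 10 µM or well 3 SD below plate mean, unless failing retest; inactive means the rest, including hits failing retest or dose response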
T cell modulator: T cell immune modulation candidate; 2C CD8+ T cell-vesicle binding, flow cytometry; active compounds read low; response (vesicle binding), % at 7 µM; hit rate 0.068% among 330,000;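 active means response, share of CD8 T cells binding vesicles, and their 90th percentile fluorescence all below set limits, cut at about 80% in these data, passing the limit was not always enough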;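 further: values below 100% mean blocked vesicle binding to the CD8+ T cells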
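material = purified 2C TCR transgenic mouse naive CD8+ T cells | controls = Unloaded micro-vesicles (low), QL9 vesicles with 0.7% DMSO (high) | detection = cytometric PE anti-B7-1 and Alexa647 anti-CD8 signals after 1% paraformaldehyde fixation | incubation = binding step 1.5 h, 37 °C, antibody labelling 20 min, ice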
CHT allo act: human CHT allosteric activation; CHT-expressing cells, membrane potential dye, choline EC20; active compounds read high; LV-AA mutant CHT in HEK293 cells; hit rate 0.49% among 310,000; Q9GZV3; B-score at 10 µM;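 active means initial fluorescence not abnormally high and integrated response B-score, plate-corrected, over 3 SD above library mean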
DSG3 Ab inh: inhibitors of pemphigus antibody binding to human desmoglein-3; P32926; DSG3-coupled beads, scFv-anti-DSG3-GFP binding, flow cytometry; active compounds read low; binding (percent of control), % at 10 µM; hit rate 0.48% among 310,000; AID 588358;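 active means binding more than 3 SD below its plate's average and above zero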;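 further: hits lower antibody fragment binding to DSG3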
CHT inh: inhibitors of human choline transporter CHT. Q9GZV3. CHT-expressing cells, membrane potential dye, choline response; active compounds read low. B-score at 10 µM. hit rate 0.86% among 310,000. AID 488975;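 active means B-score over 3 SD under the library average, and starting fluorescence ratio not unusually high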;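 further: choline stimulus applied at its EC90 after an EC20 pre-addition; B-score computed on integrated fluorescence ratio after choline addition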
GPR7 antag: antagonists of human GPR7 (neuropeptides B/W receptor 1) | GPR7-expressing cells, fluorescence antagonist assay | inhibition, % at 4.4 µM | hit rate 1.1% among 290,000; in the data active means inhibition above about 16%, passing the limit was not always enough;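 further: cells stimulated with the agonist NPW; 0% = agonist with vehicle and 100% = vehicle without agonist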
Active calls of the source: *; i = inactive; . = not tested or not shown. Compounds with a hit are over-represented: about 2.3% of the library has one in this group of screens.

SMILES	pCIP destab	T cell modulator	CHT allo act	DSG3 Ab inh	CHT inh	GPR7 antag
COC(=O)C1=C(C)NC(C)=C(C(=O)OC)C1C(=O)OCC(=O)NC1CCCCC1C (centres undefined)	.	.	.	93	.	.
CC(C)C1/C(=N/O)CC(c2ccccc2)NC1c1ccccc1 (centres undefined)	-2	253	i	107	i	21*
CCOC(=O)CCCCCC(=O)Nc1ccc2c(c1)C(=O)N([C@H](C)CO)C[C@H](C)[C@H](CN(C)C(=O)C1CCCCC1)OCCCC[C@@H](C)O2	.	.	.	117	.	.
Cc1cc(=O)n2[nH]c(C)c(-c3ccccc3)c2n1	-18	508	i	107	i	-17
O=C(NC1CCSc2ccccc21)c1ccc([N+](=O)[O-])cc1 (centres undefined)	5	160	i	99	i	14
O=C1c2cccc3cccc(c23)C(=O)N1Cc1cccnc1	-8	231	i	.	i	-11
CCCCc1cc(=O)oc2cc(C)c(CN3CCCC3)c(O)c12	-4	131	i	89*	i	-23
O=C(Nc1ccccc1)c1cccc(S(=O)(=O)Oc2ccc([N+](=O)[O-])cc2)c1	4	202	i	110	i	26*
CC(C)NC(=O)N(C)C[C@H]1Oc2ccc(NS(=O)(=O)c3ccccc3)cc2C(=O)N([C@H](C)CO)C[C@H]1C	.	62*	.	107	.	.
CCn1nc([N+](=O)[O-])c(C(C#N)c2nc3cc(C(F)(F)F)ccc3s2)c(Cl)c1=O (centres undefined)	-10	116	i	96	i	-8
O=C(CSc1ccc(-c2ccc(F)cc2)nn1)N1CCN(c2ccccc2)CC1	1	169	i	84*	i	-2
O=C(CN1CCCCC1)Nc1ccc(S(=O)(=O)N2CCCCCC2)cc1	2	445	i	102	i	-8
O=c1c(-c2ccccc2)c(O)nc2ccccn12	-2	257	i	103	i	19*
Nc1nc(N2CCN(Cc3ccccc3)CC2)n[nH]1	12	243	i	79*	i	15
CN1CCN(c2ccc([N+](=O)[O-])cc2C(=O)c2ccc(Br)cc2)CC1	-9	244	i	100	i	4
CCCCCCc1nc(C(N)=O)c2[nH]c(=O)n(-c3ccccc3F)c2n1	-11	i	i	62*	i	-20
COc1cccc2cc(C(=O)N3CCCCCCC3)c(=O)oc12	-10	191	i	19*	i	-7
O=C(Nc1ccccc1Cl)OCC#CCOC(=O)Nc1ccccc1Cl	.	.	.	105	.	.
O=C(NCCO)/C(=C\c1cccc([N+](=O)[O-])c1)NC(=O)c1cccs1	.	.	.	96	.	.
COc1ccc(-c2noc(-c3ccccc3C(=O)Nc3cccnc3)n2)cc1OC	-11	252	i	118	i	-3
CC(=O)c1ccc(N2CCN(C(=S)Nc3cccc(Cl)c3)CC2)cc1	-3	215	i	60*	i	9
Cc1ccccc1NC(=S)NCc1ccc2c(c1)cc(C)n2C	-3	313	i	66*	i	-13
Cc1ccc(S(=O)(=O)N2CCOCC2)cc1NC(=O)COC(=O)CCC(=O)c1cccs1	-4	196	i	98	i	19*
COC(=O)C1CCCCN1C(=O)c1cc(COc2cccc3cccnc23)on1 (centres undefined)	-4	323	i	102	i	-11
Nc1nonc1-n1nnc(C(=O)N/N=C/c2ccco2)c1CSc1ccc(Cl)cc1	.	.	.	93	.	.
SMILES	pCIP destab	T cell modulator	CHT allo act	DSG3 Ab inh	CHT inh	GPR7 antag
O=C(Cc1ccccc1)N/N=C/C=C/c1ccccc1[N+](=O)[O-]	-12	501	i	107	i	-9
COc1cc(CNCc2ccccn2)ccc1OCc1ccc(Cl)cc1Cl	-4	459	i	115	i	14
CCCCCCCCOC(=O)CCc1c(C)[nH]c(=S)[nH]c1=O	-21	505	i	11*	i	12
O=C1c2cccc3c([N+](=O)[O-])ccc(c23)C(=O)N1Cc1cccnc1	-66	.	.	96	.	24*
Cc1cc(OCC(=O)OCC(=O)N(Cc2ccccc2)C(C)(C)C)ccc1Cl	.	.	.	97	.	.
COc1cc(Cl)c(C)cc1NC(=O)COC(=O)C(NS(=O)(=O)c1ccc(Cl)cc1)C(C)O (centres undefined)	-10	260	i	114	i	-5
O=C1c2ccccc2-c2onc3ccc(N4CCCC4)c1c23	-26	.	.	47*	.	-5
CCN(C(=O)COC(=O)CCOc1cc(C)ccc1C)c1c(N)n(Cc2ccccc2)c(=O)[nH]c1=O	.	.	.	92	.	.
COC(=O)c1sc(N2C(=O)C(O)=C(C(=O)c3ccc(C)o3)C2c2cccs2)nc1C (centres undefined)	-21	0	i	104	-5.8*	-6
COc1cc(CNCCO)cc(Cl)c1OCc1ccc(Cl)cc1Cl	-9	223	i	111	i	58*
C/C(=N\NS(=O)(=O)c1ccc(C)c([N+](=O)[O-])c1)c1cc2ccccc2o1	-3	i	i	95	i	-11
CCOC(=O)NC(=O)COC(=O)c1ccc(O)cc1	9	489	i	98	i	-3
CCOc1ccc(NC(=O)c2cccc(S(=O)(=O)NCc3cccnc3)c2)cc1	.	.	.	99	.	.
CC(C)CC1C(=O)N(Cc2cn(CC3CCCCC3)nn2)CCS(=O)(=O)N1Cc1ccc(-c2cccc(C#N)c2)cc1 (centres undefined)	.	.	.	99	.	.
COCCn1c(=O)[nH]c(=O)c2c1nc(-c1ccc(-c3ccc(Cl)cc3[N+](=O)[O-])o1)n2Cc1ccccc1	-12	277	i	96	i	-14
N#CC1=C2SCC(O)(c3ccccc3)N2C(=O)CC1c1cccs1 (centres undefined)	-7	370	i	126	i	17*
Cn1c(O)c(N=NC(=O)CNC(=O)c2ccccc2)c2cc(Br)ccc21	-5	380	i	.	i	-3
COc1ccc(-c2ccc(-c3nc4c(c(=O)[nH]c(=O)n4Cc4ccccc4)n3C)o2)c([N+](=O)[O-])c1	1	209	i	76*	i	-5
CN(C(=O)c1cccc(NC(=O)Cc2cccc(NC(=O)C3CCN(C(=O)CCc4ccccc4)CC3)c2)c1)C1CC1	.	.	.	105	.	.
COC(=O)/C(=N/Nc1ccccc1)N1CCCc2ccccc21	2	142	i	139	i	5
CCN1C(N(C)CCc2c[nH]c3ccccc23)=N[C@@H](c2cccc(C(F)(F)F)c2)C(C(=O)OC)=C1C	.	204	.	127	.	.
Cc1sc(NC(=O)c2ccco2)c(C(c2cccnc2)N2CCC(C)CC2)c1C (centres undefined)	-13	306	i	110	i	20*
O=C(Cn1c(=O)oc2ccccc21)NCc1ccco1	-4	197	i	117	i	18*
CSC(=NS(=O)(=O)c1ccc(N)cc1)NS(=O)(=O)c1cccs1	.	.	.	95	.	.
COc1ccc(NS(=O)(=O)c2cccc(N/C(=N\S(=O)(=O)c3ccccc3)c3ccc(F)cc3)c2)cc1	-5	633	i	90	i	21*
SMILES	pCIP destab	T cell modulator	CHT allo act	DSG3 Ab inh	CHT inh	GPR7 antag
Cn1nc(C(=O)NCCc2ccc3c(c2)OCCO3)c2ccccc2c1=O	.	.	.	100	.	.
COc1cc(OC)cc(C(=O)N[C@H](C(=O)OCC(=O)Nc2ccc(C(N)=O)cc2)C(C)C)c1	-2	303	i	103	i	-1
O=C(O)CCN1C(=O)c2ccccc2C1=O	0	459	i	104	i	18*
CN1CCN(c2ccc([N+](=O)[O-])cc2C(=O)N2CCOCC2)CC1	-5	264	i	90	i	12
COc1ccc(CNC(=O)CSc2ncnc3nc[nH]c23)cc1	-7	332	i	99	i	-1
COc1ccc(S(=O)(=O)Nc2ccc(F)cc2)cc1N(C)S(=O)(=O)c1ccc(Cl)cc1	-11	377	i	104	i	20

Screening results deposited in PubChem BioAssay by several laboratories.
